Experimental data: ChEMBL document CHEMBL1131119, “N'-Phenylindol-3-ylglyoxylohydrazide derivatives: synthesis, structure-activity relationships, molecular modeling studies, and pharmacological action on brain benzodiazepine receptors” (J Med Chem, 1998)
Calls of active or inactive are those of the source. The calls are words filed in the database; no cut-off is given here.

Legend:
[1] = molecular target: GABA-A receptor; anion channel; assay: Inhibition of [3H]-Ro- 15-1788 binding to GABA-A benzodiazepine receptor of bovine brain membranes; type: cell membranes, Bos taurus
How it was run: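 Bovine cerebral cortex membranes, freeze–thawed and washed in 50 mM Tris-citrate pH 7.4; competition against [3H]Ro 15-1788 by filtration. […] Ki as mean ± SEM of three determinations.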

[2] = molecular target: GABA-A receptor; anion channel (Bos taurus) (UniProt P10063+P08220+P20237+P08219+P10064+P22300); details: Brain membranes, at 0.5 µM
Mus musculus [3] = assay: Convulsant effect in mice following subconvulsant PTZ(40 mg/kg, sc) dose, ineffective to 250 mg/kg; type: functional, organism-based; design: dose 250 mg/kg
Mus musculus [4] = assay: Antagonistic effect against PTZ (80 mg/kg, sc) convulsant action in mice; type: functional
Mus musculus [5] = assay: Antagonistic effect against the anticonvulsant Diazepam (2.5 mg/kg, ip) effect in mice after PTZ (80mg/kg, sc) dose, ineffective to 250 mg/kg; type: functional, organism-based; design: dose 250 mg/kg
Mus musculus [6] = assay: Antagonistic effect against the anticonvulsant Diazepam (2.5 mg/kg, ip) effect in mice after PTZ (80 mg/kg, sc) dose; type: functional
Mus musculus [7] = assay: Convulsant effect in mice following subconvulsant PTZ(40 mg/kg, sc) dose; type: functional
How it was run: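 Groups of 10 mice were given graded ip doses (up to 250 mg/kg) in 20% dilute Emulphor–80% saline, or vehicle alone. A subconvulsant dose of PTZ (40 mg/kg sc) followed 30 min later. ED50 was the dose inducing convulsions in 50% of mice. Values are means of at least three determinations.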

Mus musculus [8] = assay: Antagonistic effect against PTZ (80 mg/kg, sc) convulsant action in mice (ineffective); type: functional, organism-based
How it was run: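 Groups of 10 mice received graded ip doses (up to 250 mg/kg), suspended in 20% dilute Emulphor (1:1 w/w with ethanol)–80% saline, or vehicle alone. PTZ 80 mg/kg sc followed 30 min later. ED50 was the dose protecting 50% of mice from convulsions. Values are means of at least three determinations.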

| Compound | Ki [1] [nM] | Clonazepam [2] [%] | Proconvulsant action (Mus musculus [3]) | ED50 (Mus musculus [4]) [mg/kg] | other results |
| --- | --- | --- | --- | --- | --- |
| Cn1cc(C(=O)C(=O)NNc2ccccc2)c2ccccc21 | 1200 |  |  |  |  |
| O=C(NNc1ccccc1)C(=O)c1c[nH]c2ccccc12 | 203 | 20 |  |  |  |
| O=C(NNc1ccc(Cl)cc1)C(=O)c1c[nH]c2ccccc12 | 62 | 16 | inactive | 25 | Diazepam antagonism (Mus musculus [5]): inactive |
| COc1ccc(NNC(=O)C(=O)c2c[nH]c3ccccc23)cc1 | 430 | 17 |  |  |  |
| CN1C(=O)CN=C(c2ccccc2)c2cc(Cl)ccc21 [DIAZEPAM] |  |  |  | 0.4 |  |
| CCOC(=O)c1ncn2c1CN(C)C(=O)c1cc(F)ccc1-2 [FLUMAZENIL] |  |  | inactive |  | Diazepam antagonism (Mus musculus [6]): 0.3 |
| Cc1ccc(NNC(=O)C(=O)c2c[nH]c3ccccc23)cc1 | 290 | 9 |  |  |  |
| COC(=O)c1cc2c(cn1)[nH]c1ccccc12 [BETA-CCM] |  |  |  |  | Diazepam antagonism (Mus musculus [6]): 0.02; Proconvulsant action (Mus musculus [7]): 19.4; ED50 (Mus musculus [8]): inactive |
| Cn1cc(C(=O)C(=O)NNc2ccc([N+](=O)[O-])cc2)c2ccccc21 | 455 |  |  |  |  |
| Cc1cccc(NNC(=O)C(=O)c2c[nH]c3ccccc23)c1 | 510 | 20 |  |  |  |
| O=C(NNc1ccc([N+](=O)[O-])cc1)C(=O)c1c[nH]c2ccccc12 | 11 | 20 | inactive | 10 | Diazepam antagonism (Mus musculus [5]): inactive |
| O=C1CN=C(c2ccccc2Cl)c2cc([N+](=O)[O-])ccc2N1 |  | 100 |  |  |  |
| CN(NC(=O)C(=O)c1c[nH]c2ccc([N+](=O)[O-])cc12)c1ccccc1 | 2400 | 53 | inactive | 25 | Diazepam antagonism (Mus musculus [5]): inactive |
| O=C(NNc1ccc(O)cc1)C(=O)c1c[nH]c2ccccc12 | 3400 |  |  |  |  |
| O=C(NNc1ccc(F)cc1)C(=O)c1c[nH]c2ccccc12 | 57 | 18 | inactive | 60 | Diazepam antagonism (Mus musculus [5]): inactive |
